Results on 3 compounds are retold here after article PMC3159870 (European journal of nuclear medicine and molecular imaging, 2010).

Read-outs that look alike come from different tables or passages of the source.

The subject of series [1] is TSPO. The class given is binding, human. Conditions: membranes of white blood cells.
The conditions of series [2]: octanol/phosphate buffer, pH 7.4; cited from earlier work.
Series [3] deals with TSPO. As to conditions: human brain tissue; cited from earlier work.
Series [4] has as its system TSPO. In words: in vitro affinity for TSPO in human brain tissue. The class given is binding. As to conditions: PBR06 relative to PBR28.
Series [5] relates to TSPO. The class given is in vivo, human. The method in brief:
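Eight healthy volunteers (2 women, 6 men; 32±11 y), each scanned once with each aryloxyanilide radioligand (18F: 170±26 MBq; 11C: 567±84 MBq; i.v. bolus). Dynamic PET on GE Advance. Radial arterial plasma parent separated by radio-HPLC gave the input function. VT fitted from the first 120 min, then divided by per-scan fP. Ten regions; mean ± SD; repeated-measures ANOVA.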

Series [6] in a line: plasma free fraction. The class given is in vitro ADME, human. Conditions: eight subjects.
Series [7] is described as follows: kinetics of radioligand in plasma and brain after bolus intravenous injection. The class given is in vivo, human.
The subject of series [8] is TSPO. In words: in vivo affinity ratio from slope of regression of regional VT/fP. More on the design: species or system human. Conditions: VT/fP values in ten brain regions.
For series [9], the system named is TSPO. As to conditions: monkey brain; cited from earlier work.
For series [10] the following is noted: radiation exposure; cited from earlier work.
[11] abbreviates: mean of ten brain regions, eight subjects, 120 min data.

With `COc1ccccc1CN(C(C)=O)c1cnccc1Oc1ccccc1` [PBR28], the “fold lower affinity in non-binders than in the majority (90%) of the population” value in series [1] is given as “about 50 fold”. The log distribution coefficient (log D) (in general, the decadic logarithm of the distribution of all forms, ionised or not, between an organic phase and buffer at a given pH) in [2] was 3.0. The Ki (as a rule, a dissociation constant, usually derived from enzyme kinetics or from competition with a known ligand) in [3] was 2.5 nM.
On to `COc1ccc(OC)c(CN(C(=O)CF)c2ccccc2Oc2ccccc2)c1` [PBR06], for which the “fold higher in vitro affinity than PBR28” value in [4] is on record as 2.5 fold. Also, the Ki in [3] is 1 nM.
As for `COc1ccc(OC)c(CN(C(=O)C[18F])c2ccccc2Oc2ccccc2)c1` [^18F-PBR06], the VT in series [5] (Anterior cingulate) is 2.05±0.42 ml × cm^−3; in series [5] (Caudate), 1.72±0.28 ml × cm^−3; in [5] (Cerebellum), 2.26±0.61 ml × cm^−3; in series [5] (Frontal cortex), 2.10±0.40 ml × cm^−3; in [5] (Medial temporal cortex), 2.05±0.46 ml × cm^−3; in series [5] (Occipital cortex), 2.17±0.40 ml × cm^−3. Moreover, the VT is reported as 2.10±0.39 ml × cm^−3 in [5] (Parietal cortex); 1.98±0.36 ml × cm^−3 in series [5] (Putamen); 2.24±0.43 ml × cm^−3 in [5] (Temporal cortex); 2.37±0.44 ml × cm^−3 in series [5] (Thalamus); 2.1±0.4 ml × cm^−3 in [5] (setting [11]). The VT/fP is reported as 97.7±21.5 ml × cm^−3 in series [5] (Anterior cingulate); 83.2±20.3 ml × cm^−3 in series [5] (Caudate); 108.0±33.4 ml × cm^−3 in series [5] (Cerebellum); 100.3±22.6 ml × cm^−3 in series [5] (Frontal cortex); 97.7±22.8 ml × cm^−3 in [5] (Medial temporal cortex); 104.0±24.3 ml × cm^−3 in series [5] (Occipital cortex). Further, the VT/fP in series [5] (Parietal cortex) was determined as 100.3±20.4 ml × cm^−3; in series [5] (Putamen) it was 94.8±21.2 ml × cm^−3; in [5] (Temporal cortex), 107.4±27.7 ml × cm^−3; in [5] (Thalamus), 113.6±25.7 ml × cm^−3; in series [5] (setting [11]), 100.7±24.0 ml × cm^−3. For the same compound, in series [6], the “plasma free fraction (fP)” value came to 2.2±0.6%. Further, the “time of peak brain uptake of radioactivity” value in series [7] (human brain, after injection) is not above 5 min. In addition, in series [7] (human plasma, after injection), the “time of peak plasma concentration of total parent radioligand” value is recorded as not above 2 min. Also, the “peak concentration of brain uptake” value in series [7] (mean of ten regions in eight subjects) amounted to 1.2 SUV. For the same compound, in series [7] (range, ten regions in eight subjects), the “peak concentration of brain uptake, range” value is listed as 1.0–1.6 SUV. Also, the “95% confidence interval of slope (in vivo affinity ratio)” value in series [8] is 0.89–1.84. For the same compound, the “specific binding as part of total uptake” value in [9] is on record as “greater than 90%”. The effective dose in series [10] is listed as 18.5 µSv/MBq.
